Results from ChEMBL document CHEMBL1121418, “Synthesis of syn and anti isomers of 6-[[(hydroxyimino)phenyl]methyl]-1-[(1-methylethyl)sulfonyl]-1H-benzimidazol-2-amine. Inhibitors of rhinovirus multiplication” (1980).
Converted amounts (≈) assume the structure as drawn.

What was measured:
HeLa [1] = assay: Tested in plaque-reduction assay with rhinovirus type 20 at indicated concentration. and the number of plaque formed was reported at conc. 0.35 ug/mL; assay type: functional, Homo sapiens
Summary of the method: (§1)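 Virus was adsorbed onto confluent monolayers for 1 h at room temperature. Monolayers were overlaid with a 1:1 mix of 1% agarose and 2× MEM (Earle's salts, 2.5% FBS) containing compound, diluted from a 10000 μg/mL Me2SO stock. Flasks were incubated at 32 °C until control plaques reached 2–10 mm. Cells were then fixed in 10% formalin–2% sodium acetate and stained with crystal violet, and plaques were counted. Counts from duplicate flasks were averaged.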

HeLa [2] = assay: Percent reduction of plaque formation by rhinovirus type 20 in HeLa cells at conc. 0.04 ug/mL.; assay type: functional, Homo sapiens; summary of the method: as §1
HeLa [3] = assay: Tested in plaque-reduction assay with rhinovirus type 20 at indicated concentration. and the number of plaque formed was reported at conc. 0.00 ug/mL; assay type: functional, Homo sapiens; summary of the method: as §1
HeLa [4] = assay: Dose required to prevent rhinovirus type 16 plaque formation in HeLa cells by 50%ug/mL of agar overlay; assay type: functional; settings: Homo sapiens, read-out: ID50 (the source's name)
Summary of the method: (§2)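 Confluent monolayers were infected with diluted virus and allowed to adsorb for 1 h at room temperature. They were then overlaid with 1% agarose mixed 1:1 with 2× MEM (Earle's salts, 2.5% FBS), containing compound diluted from a 10000 μg/mL Me2SO stock. Incubation was at 32 °C until control plaques reached 2–10 mm. Cells were fixed with formalin–sodium acetate and stained with crystal violet, and plaques were counted. Duplicate flasks were averaged, and ID50 was estimated by plotting results between 10% and 90% inhibition.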

HeLa [5] = assay: Tested in plaque-reduction assay with rhinovirus type 20 at indicated concentration. and the number of plaque formed was reported at conc. 0.08 ug/mL; assay type: functional, Homo sapiens; summary of the method: as §1
HeLa [6] = assay: Dose required to prevent rhinovirus type 32 plaque formation in HeLa cells by 50%ug/mL of agar overlay; assay type: functional; settings: Homo sapiens, read-out: ID50 (the source's name); summary of the method: as §2
HeLa [7] = assay: Dose required to prevent rhinovirus type 3 plaque formation in HeLa cells by 50%ug/mL of agar overlay; assay type: functional; settings: Homo sapiens, read-out: ID50 (the source's name)
Summary of the method: (§3)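 Confluent monolayers in flasks received 0.3 mL of diluted virus and adsorbed 1 h at room temperature. They were then overlaid with 1% agarose plus 2× MEM (Earle's salts, 2.5% FBS, penicillin, streptomycin) containing compound diluted from a 10000 μg/mL Me₂SO stock. Flasks were held at 32 °C until control plaques reached 2–10 mm, then fixed with formalin-acetate and stained with crystal violet. Plaques were counted in duplicate flasks and averaged, and ID₅₀ was estimated by plotting the 10–90% inhibition points.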

HeLa [8] = assay: Dose required to prevent rhinovirus type 69 plaque formation in HeLa cells by 50%ug/mL of agar overlay; assay type: functional; settings: Homo sapiens, read-out: ID50 (the source's name); summary of the method: as §2
HeLa [9] = assay: Dose required to prevent rhinovirus type 50 plaque formation in HeLa cells by 50%ug/mL of agar overlay; assay type: functional; settings: Homo sapiens, read-out: ID50 (the source's name); summary of the method: as §3
HeLa [10] = assay: Percent reduction of plaque formation by rhinovirus type 20 in HeLa cells at conc. 0.35 ug/mL.; assay type: functional, Homo sapiens; summary of the method: as §1
HeLa [11] = assay: Dose required to prevent rhinovirus type 72 plaque formation in HeLa cells by 50%ug/mL of agar overlay; assay type: functional; settings: Homo sapiens, read-out: ID50 (the source's name); summary of the method: as §2
HeLa [12] = assay: Percent reduction of plaque formation by rhinovirus type 20 in HeLa cells at conc. 0.08 ug/mL.; assay type: functional, Homo sapiens; summary of the method: as §1
HeLa [13] = assay: Dose required to prevent rhinovirus type 33 plaque formation in HeLa cells by 50%ug/mL of agar overlay; assay type: functional; settings: Homo sapiens, read-out: ID50 (the source's name); summary of the method: as §2
HeLa [14] = assay: Tested in plaque-reduction assay with rhinovirus type 20 at indicated concentration. and the number of plaque formed was reported at conc. 0.02 ug/mL; assay type: functional, Homo sapiens; summary of the method: as §1
HeLa [15] = assay: Dose required to prevent rhinovirus type 14 plaque formation in HeLa cells by 50%ug/mL of agar overlay; assay type: functional, Homo sapiens; summary of the method: as §2
HeLa [16] = assay: Dose required to prevent rhinovirus type 20 plaque formation in HeLa cells by 50%ug/mL of agar overlay; assay type: functional; settings: Homo sapiens, read-out: ID50 (the source's name); summary of the method: as §2
HeLa [17] = assay: Dose required to prevent rhinovirus type 61 plaque formation in HeLa cells by 50%ug/mL of agar overlay; assay type: functional; settings: Homo sapiens, read-out: ID50 (the source's name); summary of the method: as §2
HeLa [18] = assay: Dose required to prevent rhinovirus type 48 plaque formation in HeLa cells by 50%ug/mL of agar overlay; assay type: functional; settings: Homo sapiens, read-out: ID50 (the source's name); summary of the method: as §2
HeLa [19] = assay: Tested in plaque-reduction assay with rhinovirus type 20 at indicated concentration. and the number of plaque formed was reported at conc. 0.04 ug/mL; assay type: functional, Homo sapiens; summary of the method: as §1
HeLa [20] = assay: Tested in plaque-reduction assay with rhinovirus type 20 at indicated concentration. and the number of plaque formed was reported at conc. 0.75 ug/mL; assay type: functional, Homo sapiens; summary of the method: as §1
HeLa [21] = assay: Dose required to prevent rhinovirus type 65 plaque formation in HeLa cells by 50%ug/mL of agar overlay; assay type: functional; settings: Homo sapiens, read-out: ID50 (the source's name); summary of the method: as §2
HeLa [22] = assay: Dose required to prevent rhinovirus type 15 plaque formation in HeLa cells by 50%ug/mL of agar overlay; assay type: functional; settings: Homo sapiens, read-out: ID50 (the source's name); summary of the method: as §2
HeLa [23] = assay: Dose required to prevent rhinovirus type 37 plaque formation in HeLa cells by 50%ug/mL of agar overlay; assay type: functional; settings: Homo sapiens, read-out: ID50 (the source's name); summary of the method: as §3
HeLa [24] = assay: Percent reduction of plaque formation by rhinovirus type 20 in HeLa cells at conc. 0.02 ug/mL.; assay type: functional, Homo sapiens; summary of the method: as §1
HeLa [25] = assay: Percent reduction of plaque formation by rhinovirus type 20 in HeLa cells at conc. 0.75 ug/mL.; assay type: functional, Homo sapiens; summary of the method: as §1
HeLa [26] = assay: Percent reduction of plaque formation by rhinovirus type 20 in HeLa cells at conc. 0.17 ug/mL.; assay type: functional, Homo sapiens; summary of the method: as §1
HeLa [27] = assay: Tested in plaque-reduction assay with rhinovirus type 20 at indicated concentration. and the number of plaque formed was reported at conc. 0.17 ug/mL; assay type: functional, Homo sapiens; summary of the method: as §1
HeLa [28] = assay: Percent reduction of plaque formation by rhinovirus type 20 in HeLa cells at conc. 0.00 ug/mL.; assay type: functional, Homo sapiens; summary of the method: as §1
HeLa [29] = assay: Percent reduction of plaque formation by rhinovirus type 20 in HeLa cells at conc. 1.5 ug/mL.; assay type: functional, Homo sapiens; summary of the method: as §1
HeLa [30] = assay: Dose required to prevent rhinovirus type 70 plaque formation in HeLa cells by 50%ug/mL of agar overlay; assay type: functional; settings: Homo sapiens, read-out: ID50 (the source's name); summary of the method: as §3
HeLa [31] = assay: Percent reduction of plaque formation by rhinovirus type 20 in HeLa cells at conc. 3.0 ug/mL.; assay type: functional, Homo sapiens; summary of the method: as §1
HeLa [32] = assay: Tested in plaque-reduction assay with rhinovirus type 20 at indicated concentration. and the number of plaque formed was reported at conc. 1.5 ug/mL; assay type: functional, Homo sapiens; summary of the method: as §1
HeLa [33] = assay: Tested in plaque-reduction assay with rhinovirus type 20 at indicated concentration. and the number of plaque formed was reported at conc. 3.0 ug/mL; assay type: functional, Homo sapiens; summary of the method: as §1

CC(C)S(=O)(=O)n1c(N)nc2ccc(/C(=N/O)c3ccccc3)cc21 [ENVIROXIME]
No. of plaques (HeLa [1]): 0
Reduction (HeLa [2]): 87%
No. of plaques (HeLa [3]): 153
IC50 (HeLa [4]): 0.02 µg/mL (≈ 0.0558 µM)
No. of plaques (HeLa [5]): 0
IC50 (HeLa [6]): 0.01 µg/mL (≈ 0.0279 µM)
IC50 (HeLa [7]): 0.04 µg/mL (≈ 0.112 µM)
IC50 (HeLa [8]): 0.01 µg/mL (≈ 0.0279 µM)
IC50 (HeLa [9]): > 0.01 µg/mL
Reduction (HeLa [10]): 100%
IC50 (HeLa [11]): 0.03 µg/mL (≈ 0.0837 µM)
Reduction (HeLa [12]): 100%
IC50 (HeLa [13]): 0.01 µg/mL (≈ 0.0279 µM)
No. of plaques (HeLa [14]): 68
ID50 (HeLa [15]): 0.03 pug ml-1
IC50 (HeLa [16]): 0.02 µg/mL (≈ 0.0558 µM)
IC50 (HeLa [17]): 0.01 µg/mL (≈ 0.0279 µM)
IC50 (HeLa [18]): 0.03 µg/mL (≈ 0.0837 µM)
No. of plaques (HeLa [19]): 18
No. of plaques (HeLa [20]): 0
IC50 (HeLa [21]): > 0.01 µg/mL
IC50 (HeLa [22]): 0.02 µg/mL (≈ 0.0558 µM)
IC50 (HeLa [23]): 0.04 µg/mL (≈ 0.112 µM)
Reduction (HeLa [24]): 55%
Reduction (HeLa [25]): 100%
Reduction (HeLa [26]): 100%
No. of plaques (HeLa [27]): 0
Reduction (HeLa [28]): 0%

CC(C)S(=O)(=O)n1c(N)nc2ccc(/C(=N\O)c3ccccc3)cc21 [ZINVIROXIME]
No. of plaques (HeLa [1]): 49
Reduction (HeLa [29]): 100%
IC50 (HeLa [30]): 0.06 µg/mL (≈ 0.167 µM)
No. of plaques (HeLa [3]): 153
IC50 (HeLa [4]): 0.16 µg/mL (≈ 0.446 µM)
No. of plaques (HeLa [5]): 127
IC50 (HeLa [6]): 0.13 µg/mL (≈ 0.363 µM)
IC50 (HeLa [7]): 0.37 µg/mL (≈ 1.03 µM)
IC50 (HeLa [8]): 0.08 µg/mL (≈ 0.223 µM)
IC50 (HeLa [9]): 0.12 µg/mL (≈ 0.335 µM)
Reduction (HeLa [10]): 67%
IC50 (HeLa [11]): 0.3 µg/mL (≈ 0.837 µM)
Reduction (HeLa [12]): 16%
IC50 (HeLa [13]): 0.1 µg/mL (≈ 0.279 µM)
Reduction (HeLa [31]): 100%
No. of plaques (HeLa [32]): 0
IC50 (HeLa [15]; Homo sapiens, HeLa, read-out: ID50 (the source's name)): 0.36 µg/mL (≈ 1 µM)
IC50 (HeLa [16]): 0.19 µg/mL (≈ 0.53 µM)
IC50 (HeLa [17]): 0.07 µg/mL (≈ 0.195 µM)
IC50 (HeLa [18]): 0.28 µg/mL (≈ 0.781 µM)
No. of plaques (HeLa [33]): 0
No. of plaques (HeLa [20]): 0
IC50 (HeLa [21]): 0.07 µg/mL (≈ 0.195 µM)
IC50 (HeLa [22]): 0.14 µg/mL (≈ 0.391 µM)
IC50 (HeLa [23]): 0.25 µg/mL (≈ 0.697 µM)
Reduction (HeLa [25]): 100%
Reduction (HeLa [26]): 50%
No. of plaques (HeLa [27]): 87
Reduction (HeLa [28]): 0%
